“And” between values parts separate entries of the source, which are not always exact repeats. Equal entries are not always repeated. “Also recorded” adds a separate entry of the source.
Experiments:
[1] = test system: PC-3 cells; test: CCK-8 antiproliferation assay on PC-3 cells; assay type: cell-based; conditions: for IC50: Homo sapiens, PC-3, 48 h, read-out: antiproliferative activity IC50; for antiproliferation activity on PC-3 cells (in words): 1–100 μmol/L, 48 h
How it was run: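 PC-3 cells in RPMI-1640 with 10% FBS, 37 °C, 5% CO2. Seeded at 5000 cells/well, left 24 h, then exposed to test compound for 48 h; controls received DMSO only. CCK-8 reagent (WST-8/PMS) was added for 1 h at 37 °C and absorbance read at 450 nm. Viability was calculated against untreated-cell and cell-free blank wells.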

[2] = biological target: T1, α1A-AR (Homo sapiens, UniProt P35348); test: Western blot analysis of α1A-AR level in α1A-AR stably transfected HEK293 cells; assay type: cell-based; conditions: for DC50: read-out: DC50 (concentration required for 50% protein degradation) of α1A-AR, α1A-AR stably transfected HEK293 cells, 12 h, Western blot; for effect on α1A-AR level (Western blot, in words): α1A-AR HEK293 cells, indicated concentrations 12 h, 3 μmol/L for indicated time
T1 sequence (P35348 1-466): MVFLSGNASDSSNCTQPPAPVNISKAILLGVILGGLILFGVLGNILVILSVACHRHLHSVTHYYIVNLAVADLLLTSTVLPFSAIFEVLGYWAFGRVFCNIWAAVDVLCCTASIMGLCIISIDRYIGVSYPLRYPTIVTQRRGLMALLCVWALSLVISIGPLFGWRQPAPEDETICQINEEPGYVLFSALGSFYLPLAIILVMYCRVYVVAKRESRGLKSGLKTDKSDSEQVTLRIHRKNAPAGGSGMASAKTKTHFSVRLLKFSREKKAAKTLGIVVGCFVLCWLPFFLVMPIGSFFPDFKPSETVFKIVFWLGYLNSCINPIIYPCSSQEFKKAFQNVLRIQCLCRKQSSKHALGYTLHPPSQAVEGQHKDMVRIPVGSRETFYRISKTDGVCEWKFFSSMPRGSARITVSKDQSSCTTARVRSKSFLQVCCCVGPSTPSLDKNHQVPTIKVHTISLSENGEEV

[3] = biological target: T2, α1B-AR (Homo sapiens, UniProt P35368); test: Western blot analysis of α1B-AR level in stably transfected HEK293 cells; assay type: cell-based; conditions: 12 h
T2 sequence (P35368 1-520): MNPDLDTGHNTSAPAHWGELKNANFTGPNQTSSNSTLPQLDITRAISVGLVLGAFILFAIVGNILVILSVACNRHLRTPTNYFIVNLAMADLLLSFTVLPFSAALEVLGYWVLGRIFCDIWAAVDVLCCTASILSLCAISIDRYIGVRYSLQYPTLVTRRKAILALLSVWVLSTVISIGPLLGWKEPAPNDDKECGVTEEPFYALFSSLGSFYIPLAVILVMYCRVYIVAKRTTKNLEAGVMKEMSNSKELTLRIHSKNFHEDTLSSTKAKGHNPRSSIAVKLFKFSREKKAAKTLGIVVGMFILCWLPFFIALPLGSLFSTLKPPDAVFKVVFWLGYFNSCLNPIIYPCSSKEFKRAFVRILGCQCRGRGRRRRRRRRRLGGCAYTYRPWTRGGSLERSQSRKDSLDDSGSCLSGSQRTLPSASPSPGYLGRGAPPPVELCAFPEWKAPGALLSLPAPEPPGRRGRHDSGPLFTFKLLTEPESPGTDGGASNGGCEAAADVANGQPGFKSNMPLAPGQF

[4] = biological target: T3, α1D-AR (Homo sapiens, UniProt P25100); test: Western blot analysis of α1D-AR level in stably transfected HEK293 cells; assay type: cell-based; conditions: 12 h
T3 sequence (P25100 1-572): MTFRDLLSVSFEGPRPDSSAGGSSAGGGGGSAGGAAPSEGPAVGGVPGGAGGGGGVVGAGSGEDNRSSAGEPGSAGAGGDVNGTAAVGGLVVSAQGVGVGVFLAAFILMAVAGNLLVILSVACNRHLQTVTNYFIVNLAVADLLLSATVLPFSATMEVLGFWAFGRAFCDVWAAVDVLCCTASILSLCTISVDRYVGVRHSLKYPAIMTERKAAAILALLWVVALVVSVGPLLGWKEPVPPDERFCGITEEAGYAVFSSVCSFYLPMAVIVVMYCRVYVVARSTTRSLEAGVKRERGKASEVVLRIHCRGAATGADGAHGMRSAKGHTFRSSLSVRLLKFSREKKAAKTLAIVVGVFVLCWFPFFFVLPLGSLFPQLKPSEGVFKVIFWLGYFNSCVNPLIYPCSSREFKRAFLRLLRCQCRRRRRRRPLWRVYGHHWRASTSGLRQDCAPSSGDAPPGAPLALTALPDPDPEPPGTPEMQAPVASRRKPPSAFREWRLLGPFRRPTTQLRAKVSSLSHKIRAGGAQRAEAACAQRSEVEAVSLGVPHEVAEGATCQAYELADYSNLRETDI

[5] = test system: PC-3 derived prostate cancer xenografts; test: PC-3 tumor xenograft model in nude mice; assay type: in vivo; conditions: 50 mg/kg daily intraperitoneal, two weeks
How it was run: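 Four-week-old nude mice were given PC-3 cells subcutaneously (10⁶ cells/mouse). At 400 mm³ tumour volume they were split into two groups (n = 5). Each group received test compound or vehicle (10% DMSO + 10% PEG400 + 80% saline) i.p. daily for two weeks. Caliper tumour volume and body weight were taken every 2–3 days. Tumours were harvested 12 h after the last dose.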

| IC50 [1] | DC50 [2] | effect on α1A-AR level (Western blot, in words) [2] | SMILES | antiproliferation activity on PC-3 cells (in words) [1] | further results |
| --- | --- | --- | --- | --- | --- |
|  | ~4.32 µM |  | COc1cc2nc(N3CCN(C(=O)c4cn(CCOCC(=O)Nc5cccc6c5C(=O)N(C5CCC(=O)NC5=O)C6=O)nn4)CC3)nc(N)c2cc1OC (centres unmarked) [Compound 9a, 2-(2-(4-(4-(4-Amino-6,7-dimethoxyquinazolin-2-yl)piperazine-1-carbonyl)-1H-1,2,3-triazol-1-yl)ethoxy)-N-(2-(2,6-dioxopiperidin-3-yl)-1,3-dioxoisoindolin-4-yl)acetamide] | concentration-dependent antiproliferation activities |  |
|  |  | did not show too much effect | COc1cc2nc(N3CCN(C(=O)c4cn(CCOCCOCC(=O)Nc5cccc6c5C(=O)N(C5CCC(=O)NC5=O)C6=O)nn4)CC3)nc(N)c2cc1OC (centres unmarked) [Compound 9b, 2-(2-(2-(4-(4-(4-Amino-6,7-dimethoxyquinazolin-2-yl)piperazine-1-carbonyl)-1H-1,2,3-triazol-1-yl)ethoxy)ethoxy)-N-(2-(2,6-dioxopiperidin-3-yl)-1,3-dioxoisoindolin-4-yl)acetamide] | much less influence |  |
| 6.12 µM | ~2.86 µM and 2.86 µM |  | COc1cc2nc(N3CCN(C(=O)c4cn(CCOCCOCCOCC(=O)Nc5cccc6c5C(=O)N(C5CCC(=O)NC5=O)C6=O)nn4)CC3)nc(N)c2cc1OC (centres unmarked) [Compound 9c, 2-(2-(2-(2-(4-(4-(4-Amino-6,7-dimethoxyquinazolin-2-yl)piperazine-1-carbonyl)-1H-1,2,3-triazol-1-yl)ethoxy)ethoxy)ethoxy)-N-(2-(2,6-dioxopiperidin-3-yl)-1,3-dioxoisoindolin-4-yl)acetamide] | concentration-dependent antiproliferation activities | Dmax ([2]; HEK293, read-out: maximal level of degradation (Dmax) of α1A-AR): 94%; time for α1A-AR level to recover to basal level after washout ([2]; after 12 h pretreatment with 10 μmol/L, cells washed thoroughly): approximately 24 h; α1A-AR degradation after bortezomib pretreatment (in words) ([2]; pretreatment of cells using bortezomib for more than 7 h): could no longer trigger the degradation; degradation activity for α1B-AR (in words) [3]: no degradation activity; influence on α1D-AR level (in words) [4]: slight influence; average tumor size and mass vs vehicle-treated group (in words) [5]: noticeably decreased; body weight (in words) ([5]; nude mice): without noticeable loss of body weight; effect on tumor growth (in words) ([5]; nude mice with PC-3 xenografts): significant antitumor effect; also recorded: significant suppression of tumor growth |

The remaining lines, values behind:

| SMILES | IC50 [1] | DC50 [2] | effect on α1A-AR level (Western blot, in words) [2] | antiproliferation activity on PC-3 cells (in words) [1] | further results |
| --- | --- | --- | --- | --- | --- |
| COc1cc2nc(N3CCN(C(=O)c4ccco4)CC3)nc(N)c2cc1OC [Prazosin, prazosin, reference compound] | 11.7 µM |  |  |  |  |
| COc1cc2nc(N3CCN(C(=O)c4cn(CCOCCOCCOCC(=O)Nc5cccc6c5C(=O)N(C5CCC(=O)N(C)C5=O)C6=O)nn4)CC3)nc(N)c2cc1OC (centres unmarked) [Compound 11, 2-(2-(2-(2-(4-(4-(4-Amino-6,7-dimethoxyquinazolin-2-yl)piperazine-1-carbonyl)-1H-1,2,3-triazol-1-yl)ethoxy)ethoxy)ethoxy)-N-(2-(1-methyl-2,6-dioxopiperidin-3-yl)-1,3-dioxoisoindolin4-yl)acetamide] |  |  | incapable of inducing α1A-AR degradation |  |  |

— paper PMC7563999 (Acta Pharmaceutica Sinica. B, 2020)
